In brackets after ≈: the same amount, converted by molar mass.
Experiments:
Bacillus subtilis = test: Antibacterial activity against Bacillus subtilis MTCC 441 by broth microdilution method; assay type: functional
How it was run: (§1)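 Broth microdilution per NCCLS, with serial dilutions in Mueller Hinton broth and DMSO as diluent. Tubes were incubated overnight at 37 °C. MIC was the lowest concentration giving no visible growth, with the control organism's MIC read to verify concentrations. Tubes without growth were subcultured overnight at 37 °C to judge bacteriostatic versus bactericidal action.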

Aspergillus fumigatus = test: Antifungal activity against Aspergillus fumigatus MTCC 3008 by broth microdilution method; assay type: functional
Plasmodium falciparum = test: Antimalarial activity against trophozoite stage of chloroquine-sensitive Plasmodium falciparum 3D7 infected in human erythrocytes after 48 hrs; assay type: functional, organism-based; conditions: 3D7, 48 h
How it was run: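 Parasites were kept in continuous culture in A+ human erythrocytes in RPMI with 10% human serum. Sorbitol-synchronized trophozoites at 1–2% parasitaemia and 2.5% haematocrit were exposed to serial dilutions (maximum 1 mg/ml; 0.02% final DMSO) for 48 h at 37 °C. Growth inhibition was measured; chloroquine and quinine served as positive controls. IC50 came from duplicate experiments.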

Salmonella typhi = test: Antibacterial activity against Salmonella typhi MTCC 98 by broth microdilution method; assay type: functional, Salmonella enterica subsp. enterica serovar Typhi; conditions: Salmonella enterica
Vibrio cholerae = test: Antibacterial activity against Vibrio cholerae MTCC 3906 by broth microdilution method; assay type: functional
Clostridium tetani = test: Antibacterial activity against Clostridium tetani MTCC 449 by broth microdilution method; assay type: functional
Candida albicans = test: Antifungal activity against Candida albicans MTCC 227 by broth microdilution method; assay type: functional
Streptococcus pneumoniae = test: Antibacterial activity against Streptococcus pneumoniae MTCC 1936 by broth microdilution method; assay type: functional; how it was run: as §1
[1] = system: Mycobacterium tuberculosis; test: Growth inhibition of Mycobacterium tuberculosis H37Rv at 6.25 ug/mL after 12 to 28 days relative to control; assay type: functional
Escherichia coli = test: Antibacterial activity against Escherichia coli MTCC 443 by broth microdilution method; assay type: functional; how it was run: as §1

| SMILES | MIC (Bacillus subtilis) [µg/mL] | MIC (Aspergillus fumigatus) [µg/mL] | IC50 (Plasmodium falciparum) [µg/mL] | MIC (Salmonella typhi) [µg/mL] | MIC (Vibrio cholerae) [µg/mL] | MIC (Clostridium tetani) [µg/mL] | MIC (Candida albicans) [µg/mL] | MIC (Streptococcus pneumoniae) [µg/mL] | inhibition at 6.25 µg/mL [1] [%] | MIC (Escherichia coli) [µg/mL] |
| --- | --- | --- | --- | --- | --- | --- | --- | --- | --- | --- |
| COc1ccc2nc(Cl)c(C3C(C#N)=C(N)N(Nc4ccc(Cl)cc4)C4=C3C(=O)CC(C)(C)C4)cc2c1 (configuration not stated) | 100 (≈ 187 µM) | > 1000 | 0.009 (≈ 0.0168 µM) | 100 (≈ 187 µM) | 100 (≈ 187 µM) | 200 (≈ 374 µM) | > 1000 | 100 (≈ 187 µM) | 21 | 250 (≈ 468 µM) |
| COc1ccc(NN2C(N)=C(C#N)C(c3cc4cc(OC)ccc4nc3Cl)C3=C2CC(C)(C)CC3=O)cc1 (configuration not stated) | 200 (≈ 377 µM) | 500 (≈ 943 µM) | 0.019 (≈ 0.0358 µM) | 50 (≈ 94.3 µM) | 62.5 (≈ 118 µM) | 200 (≈ 377 µM) | 500 (≈ 943 µM) | 25 (≈ 47.2 µM) | 7 | 100 (≈ 189 µM) |
| COc1ccc2nc(Cl)c(C3C(C#N)=C(N)N(Nc4ccc(C)cc4)C4=C3C(=O)CC(C)(C)C4)cc2c1 (configuration not stated) | 200 (≈ 389 µM) | 500 (≈ 973 µM) | 0.19 (≈ 0.37 µM) | 200 (≈ 389 µM) | 200 (≈ 389 µM) | 100 (≈ 195 µM) | 500 (≈ 973 µM) | 200 (≈ 389 µM) | 50 | 150 (≈ 292 µM) |
| Cc1ccc2nc(Cl)c(C3C(C#N)=C(N)N(Nc4ccccc4)C4=C3C(=O)CC(C)(C)C4)cc2c1 (configuration not stated) | 500 (≈ 1030 µM) | > 1000 | 0.15 (≈ 0.31 µM) | 200 (≈ 413 µM) | 250 (≈ 517 µM) | 500 (≈ 1030 µM) | 500 (≈ 1030 µM) | 250 (≈ 517 µM) | 12 | 100 (≈ 207 µM) |
| CCn1cc(C(=O)O)c(=O)c2cc(F)c(N3CCNCC3)cc21 [NORFLOXACIN] | 100 (≈ 313 µM) |  |  | 10 (≈ 31.3 µM) | 10 (≈ 31.3 µM) | 50 (≈ 157 µM) |  | 10 (≈ 31.3 µM) |  | 10 (≈ 31.3 µM) |
| Cc1ccc2nc(Cl)c(C3C(C#N)=C(N)N(Nc4ccc(Br)cc4)C4=C3C(=O)CC(C)(C)C4)cc2c1 (configuration not stated) | 200 (≈ 355 µM) | > 1000 | 0.012 (≈ 0.0213 µM) | 250 (≈ 444 µM) | 250 (≈ 444 µM) | 250 (≈ 444 µM) | 250 (≈ 444 µM) | 250 (≈ 444 µM) | 47 | 250 (≈ 444 µM) |
| Cc1ccc(NN2C(N)=C(C#N)C(c3cc4cc(Cl)ccc4nc3Cl)C3=C2CC(C)(C)CC3=O)cc1 (configuration not stated) | 500 (≈ 964 µM) | 500 (≈ 964 µM) | 0.014 (≈ 0.027 µM) | 250 (≈ 482 µM) | 250 (≈ 482 µM) | 250 (≈ 482 µM) | 500 (≈ 964 µM) | 500 (≈ 964 µM) | 72 | 250 (≈ 482 µM) |
| Cc1ccc(NN2C(N)=C(C#N)C(c3cc4cc(C)ccc4nc3Cl)C3=C2CC(C)(C)CC3=O)cc1 (configuration not stated) | 200 (≈ 402 µM) | 500 (≈ 1000 µM) | 0.22 (≈ 0.442 µM) | 500 (≈ 1000 µM) | 500 (≈ 1000 µM) | 250 (≈ 502 µM) | 500 (≈ 1000 µM) | 200 (≈ 402 µM) | 32 | 500 (≈ 1000 µM) |
| CC1(C)CC(=O)C2=C(C1)N(Nc1ccc(Br)cc1)C(N)=C(C#N)C2c1cc2ccccc2nc1Cl (configuration not stated) | 200 (≈ 364 µM) | > 1000 | 0.54 (≈ 0.984 µM) | 250 (≈ 455 µM) | 100 (≈ 182 µM) | 500 (≈ 911 µM) | > 1000 | 100 (≈ 182 µM) | 33 | 250 (≈ 455 µM) |
| CC1(C)S[C@@H]2[C@H](NC(=O)[C@H](N)c3ccccc3)C(=O)N2[C@H]1C(=O)O [AMPICILLIN] | 250 (≈ 715 µM) |  |  | 100 (≈ 286 µM) | 100 (≈ 286 µM) | 250 (≈ 715 µM) |  | 100 (≈ 286 µM) |  | 100 (≈ 286 µM) |
| O=C(O)c1cn(C2CC2)c2cc(N3CCNCC3)c(F)cc2c1=O [CIPROFLOXACIN] |  |  |  | 25 (≈ 75.4 µM) | 25 (≈ 75.4 µM) |  |  | 50 (≈ 151 µM) |  | 25 (≈ 75.4 µM) |
| O=C(N[C@H](CO)[C@H](O)c1ccc([N+](=O)[O-])cc1)C(Cl)Cl [CHLORAMPHENICOL] | 50 (≈ 155 µM) |  |  | 50 (≈ 155 µM) | 50 (≈ 155 µM) | 50 (≈ 155 µM) |  | 50 (≈ 155 µM) |  | 50 (≈ 155 µM) |

Reference: ChEMBL document CHEMBL2040757, “New N-arylamino biquinoline derivatives: synthesis, antimicrobial, antituberculosis, and antimalarial evaluation” (Eur J Med Chem, 2012)
